Measurements as given in paper PMC5516171 (Clinical Pharmacology in Drug Development, 2016).
“Also recorded” adds a separate entry of the source.

Key:
[1] = tested on: human mast cell line HMC‐1; assay: In vitro mast cell degranulation, human mast cell line HMC‐1; assay type: cell-based; conditions: HMC‐1 cells, 37°C, 30 minutes; up to 250 μg/mL ARC‐EX1 and ARC‐520 API
In short: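 HMC‑1 human mast cells were cultured in Iscove's medium with 2% FBS. They were exposed to increasing concentrations, up to 250 μg/mL, of the excipient peptide, the siRNA drug substance, or both combined. The positive control was phorbol myristate acetate plus calcium ionophore A23187. Incubation was 37°C for 30 min. Supernatants were assayed for histamine and β‑hexosaminidase (degranulation) and for LDH (viability).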

[2] = tested on: rat peritoneal mast cells; assay: In vitro mast cell degranulation, rat peritoneal mast cells; assay type: cell-based
In short: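 Freshly isolated rat peritoneal mast cells were resuspended in RPMI 1640 with 1% FBS. They were given increasing concentrations of the excipient peptide (up to 250 μg/mL), the siRNA drug substance (up to 1000 μg/mL), or both combined. Incubation was 37°C for 10 or 30 min. Supernatant histamine (nM ± SD) and chymase measured degranulation; LDH measured viability.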

## ARC‐EX1: delivery excipient: masked, hepatocyte‐targeted L‐melittin‐derived peptide; masking group carboxydimethyl maleic anhydride N‐acetyl galactosamine (LIGAILKVLATGLPTLISWIKNKRKQ; CDM-NAG masking groups)
[1]
  Mast cell degranulation and histamine release: major trigger
[2]; 10 and 30 minutes of incubation
  Concentration at which maximum histamine release was observed: ≥ 10000 ng/mL
[2]; 37°C, 10 or 30 minutes, up to 250 μg/mL ARC‐EX1 or 1000 μg/mL ARC‐520 API
  Mast cell degranulation and histamine release: major trigger; also recorded: induced mast cell degranulation and histamine release in a dose‐dependent manner
